Assay results gathered from unrelated publications.
Each line is one published result; the experiments were not run side by side.
Medium: plasma

SMILES | system | conditions | AUC(0-t)
CNC(=O)c1c(C)oc2cc(Oc3ncnc4cc(OC)c(OC)cc34)ccc12 | Sprague-Dawley rat | oral, 1 mg/kg, single dose | 6270 ng·h/mL
N#Cc1ccc(Nc2nc(N)cc(Oc3c(F)cc(-c4ccc(C#N)cc4)cc3F)n2)cc1 | Sprague-Dawley rat | oral, 5 mg/kg | 74 ng·h/mL
CCOC(=O)[C@@]12C[C@@H]1[C@@H](n1ccc3c(NC)nc(C#Cc4ccc(Cl)s4)nc31)[C@H](O)[C@@H]2O | male Sprague-Dawley rat | oral, 10 mg/kg | 361 ng·h/mL
Cc1c(-c2ccccc2)cccc1N1C(=O)c2cc(CN[C@H](C(=O)O)C(C)O)c(OCc3cccc(C#N)c3)cc2C1=O (some centres unmarked) | Sprague-Dawley rat | intravenous, 5 mg/kg | 3240 ng·h/mL
CCc1cc(OC)c2nccc(N3CCc4c(cc(Cn5ccnc5)cc4-c4cn(C)nc4C(F)(F)F)C3=O)c2c1 | male Sprague-Dawley rat | oral, 50 mg/kg | 10300 ng·h/mL
COc1ccc(C(C)=O)c(O)c1 | male Sprague-Dawley rat | oral, 100 mg/kg | 33600 ng·h/mL
COc1nc(-c2cc(C)c(N[C@@H](C)c3cc(F)cc(F)c3)nn2)ccc1-n1cnc(C)c1 | male Sprague-Dawley rat | intravenous, 1 mg/kg, single dose | 6350 ng·h/mL
O=C(Nc1cc(F)c(F)c(F)c1)c1ccc(F)c(S(=O)(=O)NCc2cccc(B(O)O)c2)c1 | male Sprague-Dawley rat | intravenous, 2 mg/kg | 242 ng·h/mL
Cc1nc(-c2cnc(NC(C)C)n(C)c2=O)ccc1Oc1ccnc(-c2cnn(C)c2)c1 | male Sprague-Dawley rat | oral, 10 mg/kg | 164000 ng·h/mL
CCc1cc(C(=O)NC)c2nccc(N3CCc4c(cc(Cn5ccnc5)cc4-c4cn(C)nc4C(F)(F)F)C3=O)c2c1 | male Sprague-Dawley rat | intravenous, 3 mg/kg | 1270 ng·h/mL
COc1ccc2c(Cc3ccccc3F)c3[n+](cc2c1OC)CCc1cc2c(cc1-3)OCO2.[Br-] | rat | intravenous, 5 mg/kg | 113 ng·h/mL
C#Cc1cccc(Nc2ncnc3cc(OCCOC)c(OCCOC)cc23)c1 | male Sprague-Dawley rat | oral, 12 mg/kg, single dose | 9250 ng·h/mL
COc1ccc2c(Cc3ccccc3F)c3n(c(=O)c2c1OC)CCc1cc2c(cc1-3)OCO2 | rat | oral, 5 mg/kg | 3470 ng·h/mL
C=CC(=O)N1CC2CC(n3nc(-c4ccc(C(=O)Nc5ccccn5)cc4)c4c(N)ncnc43)CC2C1 (centres unmarked) | male Wistar rat | oral, 100 mg/kg | 13200 ng·h/mL
